Laboratory results as given in ChEMBL document CHEMBL4823260, “From High-Throughput Screening to Target Validation: Benzo[d]isothiazoles as Potent and Selective Agonists of Human Transient Receptor Potential Cation Channel Subfamily M Member 5 Possessing In Vivo Gastrointestinal Prokinetic Activity in Rodents” (J Med Chem, 2021).
In brackets after ≈: the same amount, converted by molar mass.

Assays:
[1] = Protein binding in human plasma assessed as unbound fraction measured after 5 hrs by equilibrium dialysis based HPLC/UPLC-MS/MS analysis; format: ADME, cell-free
[2] = Intrinsic clearance in human liver microsomes assessed per mg protein incubated up to 30 mins in presence of NADPH by LC-MS/MS analysis; format: ADME, Microsome
[3] = target: Transient receptor potential cation channel subfamily M member 4 (Homo sapiens, UniProt Q8TD43); assay: Agonist activity at human TRPM4 expressed in CHO cells assessed as change in membrane potential by FLIPR assay
Transient receptor potential cation channel subfamily M member 4, sequence (Q8TD43 whole entry): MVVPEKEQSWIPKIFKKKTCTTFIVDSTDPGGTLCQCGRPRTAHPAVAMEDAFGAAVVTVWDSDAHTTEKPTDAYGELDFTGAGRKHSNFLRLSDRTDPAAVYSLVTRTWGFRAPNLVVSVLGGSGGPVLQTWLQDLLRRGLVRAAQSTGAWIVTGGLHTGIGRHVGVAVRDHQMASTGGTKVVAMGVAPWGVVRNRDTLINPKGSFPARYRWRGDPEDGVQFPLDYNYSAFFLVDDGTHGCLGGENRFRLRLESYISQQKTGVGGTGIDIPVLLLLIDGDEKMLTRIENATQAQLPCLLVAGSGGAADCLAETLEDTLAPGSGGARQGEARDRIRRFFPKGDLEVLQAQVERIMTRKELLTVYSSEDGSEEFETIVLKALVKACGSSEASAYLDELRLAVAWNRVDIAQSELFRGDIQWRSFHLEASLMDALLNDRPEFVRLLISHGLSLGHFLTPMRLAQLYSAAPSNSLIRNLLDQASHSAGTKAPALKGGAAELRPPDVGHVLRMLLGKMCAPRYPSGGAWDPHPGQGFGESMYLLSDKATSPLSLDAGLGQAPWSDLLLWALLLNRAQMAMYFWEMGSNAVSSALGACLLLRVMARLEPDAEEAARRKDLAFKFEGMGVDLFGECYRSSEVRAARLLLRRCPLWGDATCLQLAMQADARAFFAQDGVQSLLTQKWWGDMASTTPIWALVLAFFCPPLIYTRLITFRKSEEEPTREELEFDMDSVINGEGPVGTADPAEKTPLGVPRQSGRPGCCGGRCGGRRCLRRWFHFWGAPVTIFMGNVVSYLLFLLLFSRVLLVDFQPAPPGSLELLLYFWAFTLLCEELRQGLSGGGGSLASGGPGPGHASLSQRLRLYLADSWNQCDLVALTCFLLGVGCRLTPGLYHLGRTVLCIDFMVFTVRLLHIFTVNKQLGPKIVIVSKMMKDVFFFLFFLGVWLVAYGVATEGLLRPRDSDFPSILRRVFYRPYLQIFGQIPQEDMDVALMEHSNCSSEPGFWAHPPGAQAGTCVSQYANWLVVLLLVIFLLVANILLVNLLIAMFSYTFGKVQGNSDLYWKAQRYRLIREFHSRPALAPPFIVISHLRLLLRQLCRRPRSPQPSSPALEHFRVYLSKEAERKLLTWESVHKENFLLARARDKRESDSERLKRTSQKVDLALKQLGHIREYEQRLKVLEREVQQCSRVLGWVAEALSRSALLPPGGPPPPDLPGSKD

[4] = target: Transient receptor potential cation channel subfamily A member 1 (Homo sapiens, UniProt O75762); assay: Agonist activity at human TRPA1 expressed in HEK cells assessed as increase in menthol-induced intracellular calcium level incubated for 2 hrs by FLIPR assay; format: cell-based
Transient receptor potential cation channel subfamily A member 1, sequence (O75762 whole entry): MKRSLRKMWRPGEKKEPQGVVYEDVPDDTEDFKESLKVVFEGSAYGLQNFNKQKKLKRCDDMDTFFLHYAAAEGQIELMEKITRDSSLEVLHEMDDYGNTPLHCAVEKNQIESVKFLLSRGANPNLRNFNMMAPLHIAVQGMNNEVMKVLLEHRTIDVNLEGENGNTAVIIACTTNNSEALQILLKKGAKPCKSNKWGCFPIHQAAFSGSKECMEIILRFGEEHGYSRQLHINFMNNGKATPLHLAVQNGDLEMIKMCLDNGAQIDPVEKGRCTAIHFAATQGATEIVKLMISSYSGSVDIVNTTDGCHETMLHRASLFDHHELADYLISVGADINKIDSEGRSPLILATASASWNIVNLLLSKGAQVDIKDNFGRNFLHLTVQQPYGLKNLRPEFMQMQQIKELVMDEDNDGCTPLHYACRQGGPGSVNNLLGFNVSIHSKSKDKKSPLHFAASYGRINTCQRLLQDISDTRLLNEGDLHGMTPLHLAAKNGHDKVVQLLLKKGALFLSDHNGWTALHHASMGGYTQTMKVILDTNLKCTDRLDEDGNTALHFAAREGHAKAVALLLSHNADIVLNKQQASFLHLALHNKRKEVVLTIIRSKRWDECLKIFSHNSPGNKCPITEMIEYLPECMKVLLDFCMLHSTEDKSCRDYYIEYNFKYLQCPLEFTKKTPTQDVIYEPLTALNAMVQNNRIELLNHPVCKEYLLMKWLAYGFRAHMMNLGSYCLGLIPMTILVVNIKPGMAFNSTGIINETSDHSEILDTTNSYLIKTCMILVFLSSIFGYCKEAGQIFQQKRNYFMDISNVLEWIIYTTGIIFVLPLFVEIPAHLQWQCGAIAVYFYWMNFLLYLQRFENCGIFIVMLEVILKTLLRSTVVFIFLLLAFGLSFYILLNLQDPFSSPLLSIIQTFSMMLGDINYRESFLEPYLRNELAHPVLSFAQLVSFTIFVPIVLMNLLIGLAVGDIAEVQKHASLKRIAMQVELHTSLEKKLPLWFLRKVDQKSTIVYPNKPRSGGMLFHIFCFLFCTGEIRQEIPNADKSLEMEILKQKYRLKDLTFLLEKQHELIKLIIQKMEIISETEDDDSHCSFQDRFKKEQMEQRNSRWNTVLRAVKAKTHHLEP
In short: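 HEK cells stably expressing hTRPA1, plated at 20,000/well 24 h ahead, loaded with calcium-6 dye plus 2.5 mM probenecid for 2 h at 37 °C. First FLIPR addition: 11-point 1:3 concentration series, read for 5 min, scaled to (−)menthol 1 mM final (100% control); pEC50 fitted. Final DMSO 0.5%; run at 37 °C.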

[5] = target: Transient receptor potential cation channel subfamily V member 1 (Homo sapiens, UniProt Q8NER1); assay: Agonist activity at human TRPV1 expressed in CHO cells assessed as increase in capsaicin-induced intracellular calcium level measured after 1 hr by FLIPR assay; format: cell-based
Transient receptor potential cation channel subfamily V member 1, sequence (Q8NER1 whole entry): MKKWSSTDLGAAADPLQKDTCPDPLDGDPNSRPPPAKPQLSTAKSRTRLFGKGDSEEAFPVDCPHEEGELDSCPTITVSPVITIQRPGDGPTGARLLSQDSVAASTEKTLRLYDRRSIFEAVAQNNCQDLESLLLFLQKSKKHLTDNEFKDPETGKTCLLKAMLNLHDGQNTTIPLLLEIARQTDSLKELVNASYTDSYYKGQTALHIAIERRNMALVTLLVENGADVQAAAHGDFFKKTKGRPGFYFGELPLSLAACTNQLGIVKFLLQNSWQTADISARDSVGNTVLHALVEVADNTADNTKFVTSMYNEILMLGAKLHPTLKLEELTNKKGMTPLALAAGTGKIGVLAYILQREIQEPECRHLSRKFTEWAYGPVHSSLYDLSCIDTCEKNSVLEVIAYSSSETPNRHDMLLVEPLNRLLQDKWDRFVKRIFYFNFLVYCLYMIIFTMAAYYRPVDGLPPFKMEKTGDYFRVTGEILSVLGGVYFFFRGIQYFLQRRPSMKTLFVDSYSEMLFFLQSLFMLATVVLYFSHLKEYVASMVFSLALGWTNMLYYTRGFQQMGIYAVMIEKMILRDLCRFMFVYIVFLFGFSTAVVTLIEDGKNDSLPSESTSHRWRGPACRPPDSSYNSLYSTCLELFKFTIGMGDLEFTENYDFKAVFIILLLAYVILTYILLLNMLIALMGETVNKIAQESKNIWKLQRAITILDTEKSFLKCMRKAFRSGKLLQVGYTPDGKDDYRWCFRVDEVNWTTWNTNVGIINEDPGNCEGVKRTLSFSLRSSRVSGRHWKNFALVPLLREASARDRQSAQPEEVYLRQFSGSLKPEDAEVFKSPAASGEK
In short: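 CHO cells stably expressing hTRPV1, plated at 10,000/well 24 h before the assay. Loaded with calcium-6 dye plus 2.5 mM probenecid for 1 h at 37 °C and 1 h at rt. FLIPR dual-addition protocol; agonist potency derived as pEC50.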

[6] = Efflux ratio of apparent permeability across basolateral to apical over apical to basolateral membrane in human Caco-2 cells incubated for 30 mins by LC-MS/MS analysis; format: ADME, cell-based
[7] = Apparent permeability across apical to basolateral membrane in human Caco-2 cells incubated for 30 mins by LC-MS/MS analysis; format: ADME, cell-based
[8] = target: Transient receptor potential cation channel subfamily V member 4 (Homo sapiens, UniProt Q9HBA0); assay: Agonist activity at human TRPV4 expressed in HEK cells assessed as increase in GSK1016790A-induced intracellular calcium level measured after 1 hr by FLIPR assay; format: cell-based
Transient receptor potential cation channel subfamily V member 4, sequence (Q9HBA0 whole entry): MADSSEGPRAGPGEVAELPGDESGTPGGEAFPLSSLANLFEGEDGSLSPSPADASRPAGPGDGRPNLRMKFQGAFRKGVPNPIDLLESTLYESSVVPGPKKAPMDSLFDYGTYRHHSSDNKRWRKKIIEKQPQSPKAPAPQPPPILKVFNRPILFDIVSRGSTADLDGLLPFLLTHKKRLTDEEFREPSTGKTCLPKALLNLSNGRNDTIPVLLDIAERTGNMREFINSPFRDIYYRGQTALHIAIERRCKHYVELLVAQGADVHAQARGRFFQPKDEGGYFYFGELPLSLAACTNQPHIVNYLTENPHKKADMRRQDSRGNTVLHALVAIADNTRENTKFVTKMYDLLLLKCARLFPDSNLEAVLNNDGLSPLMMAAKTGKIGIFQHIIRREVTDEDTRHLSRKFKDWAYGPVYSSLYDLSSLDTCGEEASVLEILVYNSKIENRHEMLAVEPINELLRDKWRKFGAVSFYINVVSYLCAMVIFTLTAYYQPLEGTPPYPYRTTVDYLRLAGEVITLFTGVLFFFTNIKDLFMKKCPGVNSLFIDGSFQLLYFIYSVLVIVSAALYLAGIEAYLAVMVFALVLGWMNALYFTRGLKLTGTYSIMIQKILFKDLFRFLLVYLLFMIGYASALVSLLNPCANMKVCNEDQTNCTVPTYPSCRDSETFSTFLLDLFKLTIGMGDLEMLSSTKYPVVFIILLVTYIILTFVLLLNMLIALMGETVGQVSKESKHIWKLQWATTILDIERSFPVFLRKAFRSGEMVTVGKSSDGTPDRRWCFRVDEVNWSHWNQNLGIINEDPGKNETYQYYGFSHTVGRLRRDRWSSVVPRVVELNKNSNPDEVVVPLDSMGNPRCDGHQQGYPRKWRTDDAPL

[9] = Intrinsic clearance in mouse liver microsomes assessed per mg protein incubated up to 30 mins in presence of NADPH by LC-MS/MS analysis; format: ADME, Microsome
[10] = Solubility of the compound in phospahte-buffered saline buffer at pH 7.4 incubated for 2 hrs by HPLC/UV analysis; format: physicochemical; settings: phosphate-buffered saline
[11] = target: Transient receptor potential cation channel subfamily M member 8 (Homo sapiens, UniProt Q7Z2W7); assay: Agonist activity at human TRPM8 expressed in HEK cells assessed as increase in menthol-induced intracellular calcium level measured after 1 hr by FLIPR assay; format: cell-based
In short: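 HEK cells with stable hTRPM8, 20,000/well on poly-D-lysine plates 24 h ahead. Loaded with calcium-6 dye and 2.5 mM probenecid, 1 h at 37 °C then 1 h at rt. First-addition calcium rise scaled to (−)menthol 100 μM final (100% control); pEC50 derived from the concentration–response. Final DMSO 0.5%; assay at rt.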

[12] = target: T1, Transient receptor potential cation channel subfamily M member 5 (Homo sapiens, UniProt Q9NZQ8); assay: Agonist activity at human TRPM5 expressed in CHO-K1 cells maintained at 80 mV final holding potential by syncroPatch assay; format: cell-based
T1 sequence (Q9NZQ8 whole entry): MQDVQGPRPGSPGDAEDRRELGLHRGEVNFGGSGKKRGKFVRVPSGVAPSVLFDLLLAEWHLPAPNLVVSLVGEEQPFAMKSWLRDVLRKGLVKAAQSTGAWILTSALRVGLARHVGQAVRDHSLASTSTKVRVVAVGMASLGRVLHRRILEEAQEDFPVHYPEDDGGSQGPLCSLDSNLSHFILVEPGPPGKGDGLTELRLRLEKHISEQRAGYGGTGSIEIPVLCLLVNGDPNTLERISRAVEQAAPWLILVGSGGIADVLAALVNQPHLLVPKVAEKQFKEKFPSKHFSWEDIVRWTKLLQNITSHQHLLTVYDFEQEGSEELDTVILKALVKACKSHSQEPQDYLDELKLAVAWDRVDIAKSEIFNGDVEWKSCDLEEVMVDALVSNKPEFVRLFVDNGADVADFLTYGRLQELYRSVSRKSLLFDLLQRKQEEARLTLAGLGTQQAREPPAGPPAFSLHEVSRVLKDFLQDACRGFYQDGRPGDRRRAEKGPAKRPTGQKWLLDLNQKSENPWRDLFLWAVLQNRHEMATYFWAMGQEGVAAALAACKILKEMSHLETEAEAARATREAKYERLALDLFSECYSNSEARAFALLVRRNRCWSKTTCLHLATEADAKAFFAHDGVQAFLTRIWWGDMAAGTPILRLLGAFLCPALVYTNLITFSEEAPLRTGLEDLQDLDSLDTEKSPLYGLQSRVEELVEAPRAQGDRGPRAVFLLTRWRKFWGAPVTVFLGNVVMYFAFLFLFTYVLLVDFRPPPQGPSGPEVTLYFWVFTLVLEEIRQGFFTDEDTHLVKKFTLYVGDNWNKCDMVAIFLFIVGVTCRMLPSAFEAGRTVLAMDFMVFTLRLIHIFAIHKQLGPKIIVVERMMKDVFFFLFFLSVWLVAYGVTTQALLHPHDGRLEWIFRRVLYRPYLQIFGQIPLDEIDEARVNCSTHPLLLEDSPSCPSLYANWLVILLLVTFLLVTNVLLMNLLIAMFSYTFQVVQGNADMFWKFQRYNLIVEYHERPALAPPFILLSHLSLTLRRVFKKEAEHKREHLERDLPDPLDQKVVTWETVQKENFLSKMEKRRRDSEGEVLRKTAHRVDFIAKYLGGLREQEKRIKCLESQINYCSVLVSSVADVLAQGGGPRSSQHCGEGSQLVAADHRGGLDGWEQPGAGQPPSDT
In short: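 SyncroPatch 384 whole-cell recording at rt on CHO-K1 cells stably expressing human or mouse TRPM5. Intracellular solution had 2 mM Na-ATP and 5 μM free Ca2+. Cumulative doses 0.03–31.6 μM in 0.5% DMSO, 150 s each after 180 s vehicle. Current measured at the end of the +80 mV step, normalized to vehicle; pEC50 is the mean of ≥2 independent experiments.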

Compound | fraction unbound at 5 h [1] | microsomal CLint [2] | EC50 [3] | EC50 [4] | EC50 [5] | efflux ratio at 0.5 h [6] | Papp A→B at 0.5 h [7] | EC50 [8] | microsomal CLint [9] | solubility at 2 h [10] | EC50 [11] | EC50 [12]
Clc1cnc(CNc2ccc3sncc3c2)s1 | < 0.01 | 193 µL/min/mg | > 63.1 µM | 3.16 µM | > 15.8 µM | 0.97 | 12.6 ×10⁻⁶ cm/s | > 15.8 µM | 462 µL/min/mg | 50 µM (≈ 14.1 µg/mL) | > 15.8 µM | 0.0891 µM
Clc1cnc(CNc2ccc3cnsc3c2)s1 | < 0.01 | 146 µL/min/mg | > 63.1 µM | 6.31 µM | > 15.8 µM | 1.08 | 10.7 ×10⁻⁶ cm/s | > 15.8 µM | 164 µL/min/mg | 511 µM (≈ 144 µg/mL) | > 15.8 µM | 0.0437 µM
Clc1cnc(CNc2cc3sncc3cc2Cl)s1 | < 0.01 | 172 µL/min/mg | 3.16 µM | 3.16 µM | > 15.8 µM | 1.6 | 4.1 ×10⁻⁶ cm/s | > 15.8 µM | 520 µL/min/mg | 30 µM (≈ 9.49 µg/mL) | > 15.8 µM | 0.00794 µM
